Measured values from ChEMBL document CHEMBL2384906, “Biological activity, design, synthesis and structure activity relationship of some novel derivatives of curcumin containing sulfonamides” (Eur J Med Chem, 2013).
≈ marks a conversion by molar mass, not a printed value. Calls of active or inactive are those of the source. No cut-off for these calls is given here.

Tests used:
Mus musculus = assay: Antiinflammatory activity in mouse assessed as inhibition of carrageenan-induced increase in paw volume at 200 mg/kg administered 1 hr prior to carrageenan challenge measured after 3 hrs relative to control; assay type: functional
Method in brief: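 Mice were fasted 2 h and placed in groups of five. Controls received saline i.p. Phenylbutazone was given at 100 mg/kg i.p., curcumin at 200 mg/kg i.p., and derivatives at 200 mg/kg. After 1 h, 0.1 mL of 1% carrageenan in saline was injected subplantar into the right hind paw. Paw volume was followed by plethysmometer for 3 h, and % inhibition was calculated as (Vc − Vt)/Vc × 100.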

HCT-116 = assay: Cytotoxicity against human HCT116 cells after 24 hrs by MTT assay; assay type: functional, cell-based
Method in brief: (§1)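 The MTT assay seeded 5 × 10⁴ cells per well and grew them 24 h in RPMI 1640 with compound at 2.5–200 µM. Medium without cells was the blank and adriamycin the positive control. MTT was added for 4 h at 37 °C, formazan was solubilised, and absorbance was read at 570 nm. IC50 is the concentration that cuts viability 50% against untreated cells.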

QG-56 = assay: Cytotoxicity against human QG56 cells after 24 hrs by MTT assay; assay type: functional, cell-based; method in brief: as §1
HeLa = assay: Cytotoxicity against human HeLa cells after 24 hrs by MTT assay; assay type: functional, cell-based; method in brief: as §1
HepG2 = assay: Cytotoxicity against human HepG2 cells after 24 hrs by MTT assay; assay type: functional, cell-based; method in brief: as §1
Trichoderma viride [1] = assay: Antifungal activity against Trichoderma viride MTCC 1107 after 48 hrs; assay type: functional; conditions: MTCC 1107, 48 h
Trichoderma viride [2] = assay: Antifungal activity against Trichoderma viride MTCC 1107 assessed as zone of inhibition at 20 uM after 48 hrs by disc diffusion method; assay type: functional; conditions: MTCC 1107, 48 h, read-out: IZ
Method in brief: (§2)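 Spores from 4-day potato dextrose agar cultures, suspended in sterile water at 1.5 × 10⁵ CFU/mL. 0.2 mL was spread on potato dextrose agar. 5 mm filter-paper discs soaked with test compound were laid on the lawn. Incubation was 48 h at 28 °C, then the inhibition zone was measured in mm. Fluconazole was the positive control and acetone the negative control.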

Trichoderma viride [3] = assay: Antifungal activity against Trichoderma viride MTCC 1107 assessed as zone of inhibition at 40 uM after 48 hrs by disc diffusion method; assay type: functional; conditions: MTCC 1107, 48 h, read-out: IZ; method in brief: as §2
Trichoderma viride [4] = assay: Antifungal activity against Trichoderma viride MTCC 1107 assessed as zone of inhibition at 80 uM after 48 hrs by disc diffusion method; assay type: functional; conditions: MTCC 1107, 48 h, read-out: IZ; method in brief: as §2
Curvularia lunata [5] = assay: Antifungal activity against Curvularia lunata MTCC 581 after 48 hrs; assay type: functional; conditions: MTCC 581, 48 h
Curvularia lunata [6] = assay: Antifungal activity against Curvularia lunata MTCC 581 assessed as zone of inhibition at 20 uM after 48 hrs by disc diffusion method; assay type: functional; conditions: MTCC 581, 48 h, read-out: IZ; method in brief: as §2
Curvularia lunata [7] = assay: Antifungal activity against Curvularia lunata MTCC 581 assessed as zone of inhibition at 40 uM after 48 hrs by disc diffusion method; assay type: functional; conditions: MTCC 581, 48 h, read-out: IZ; method in brief: as §2
Aspergillus flavus [8] = assay: Antifungal activity against Aspergillus flavus MTCC 1021 after 48 hrs; assay type: functional
Curvularia lunata [9] = assay: Antifungal activity against Curvularia lunata MTCC 581 assessed as zone of inhibition at 80 uM after 48 hrs by disc diffusion method; assay type: functional; conditions: MTCC 581, 48 h, read-out: IZ; method in brief: as §2
Aspergillus flavus [10] = assay: Antifungal activity against Aspergillus flavus MTCC 1021 assessed as zone of inhibition at 80 uM after 48 hrs by disc diffusion method; assay type: functional; method in brief: as §2
Aspergillus niger [11] = assay: Antifungal activity against Aspergillus niger MTCC 1108 after 48 hrs; assay type: functional
Aspergillus niger [12] = assay: Antifungal activity against Aspergillus niger MTCC 1108 assessed as zone of inhibition at 80 uM after 48 hrs by disc diffusion method; assay type: functional; method in brief: as §2
Escherichia coli [13] = assay: Antimicrobial activity against Escherichia coli ATCC 35218 after 24 hrs by broth micro serial dilution method; assay type: functional; conditions: ATCC 35218, 24 h
Method in brief: (§3)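 This was broth microdilution in autoclaved Mueller-Hinton broth. 150 µL of compound per well was serially diluted […], and 50 µL of test organism was added. Plates were incubated 24 h at 37 °C and optical density was read.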

Escherichia coli [14] = assay: Antimicrobial activity against Escherichia coli ATCC 35218 assessed as diameter of inhibition zone at 20 uM after 24 hrs by Kirby -Baur disc diffusion method; assay type: functional; conditions: ATCC 35218, 24 h, read-out: DIZ
Method in brief: (§4)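 Kirby-Bauer disc diffusion was used. Acetone stocks (160 µM) were serially doubled down to 80, 40 and 20 µM. 4 µL of each went onto 5 mm sterile paper discs, which were dried 30 min at 50 °C. Inoculum was 1.5 × 10⁸ CFU/mL diluted to 3 × 10² CFU/mL, and 50 µL was spread on Mueller-Hinton agar. After 24 h at 37 °C the inhibition-zone diameter was measured. Ciprofloxacin served as positive control.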

Escherichia coli [15] = assay: Antimicrobial activity against Escherichia coli ATCC 35218 assessed as diameter of inhibition zone at 40 uM after 24 hrs by Kirby -Baur disc diffusion method; assay type: functional; conditions: ATCC 35218, 24 h, read-out: DIZ; method in brief: as §4
Escherichia coli [16] = assay: Antimicrobial activity against Escherichia coli ATCC 35218 assessed as diameter of inhibition zone at 80 uM after 24 hrs by Kirby -Baur disc diffusion method; assay type: functional; conditions: ATCC 35218, 24 h, read-out: DIZ; method in brief: as §4
Pseudomonas aeruginosa [17] = assay: Antimicrobial activity against Pseudomonas aeruginosa ATCC 15499 after 24 hrs by broth micro serial dilution method; assay type: functional; conditions: ATCC 15499, 24 h; method in brief: as §3
Pseudomonas aeruginosa [18] = assay: Antimicrobial activity against Pseudomonas aeruginosa ATCC 15499 assessed as diameter of inhibition zone at 80 uM after 24 hrs by Kirby -Baur disc diffusion method; assay type: functional; method in brief: as §4
Salmonella typhi [19] = assay: Antimicrobial activity against Salmonella typhi ATCC 23564 after 24 hrs by broth micro serial dilution method; assay type: functional, Salmonella enterica subsp. enterica serovar Typhi; conditions: Salmonella enterica, ATCC 23564, 24 h
Salmonella typhi [20] = assay: Antimicrobial activity against Salmonella typhi ATCC 23564 assessed as diameter of inhibition zone at 20 uM after 24 hrs by Kirby -Baur disc diffusion method; assay type: functional; conditions: Salmonella enterica subsp. enterica serovar Typhi
Salmonella typhi [21] = assay: Antimicrobial activity against Salmonella typhi ATCC 23564 assessed as diameter of inhibition zone at 40 uM after 24 hrs by Kirby -Baur disc diffusion method; assay type: functional; conditions: Salmonella enterica subsp. enterica serovar Typhi
Salmonella typhi [22] = assay: Antimicrobial activity against Salmonella typhi ATCC 23564 assessed as diameter of inhibition zone at 80 uM after 24 hrs by Kirby -Baur disc diffusion method; assay type: functional, Salmonella enterica subsp. enterica serovar Typhi; conditions: Salmonella enterica, ATCC 23564, 24 h; read-out: DIZ
Bacillus cereus [23] = assay: Antimicrobial activity against Bacillus cereus MTCC 7350 after 24 hrs by broth micro serial dilution method; assay type: functional; conditions: MTCC 7350, 24 h; method in brief: as §3
Bacillus cereus [24] = assay: Antimicrobial activity against Bacillus cereus MTCC 7350 assessed as diameter of inhibition zone at 20 uM after 24 hrs by Kirby -Baur disc diffusion method; assay type: functional; method in brief: as §4
Bacillus cereus [25] = assay: Antimicrobial activity against Bacillus cereus MTCC 7350 assessed as diameter of inhibition zone at 40 uM after 24 hrs by Kirby -Baur disc diffusion method; assay type: functional; method in brief: as §4
Bacillus cereus [26] = assay: Antimicrobial activity against Bacillus cereus MTCC 7350 assessed as diameter of inhibition zone at 80 uM after 24 hrs by Kirby -Baur disc diffusion method; assay type: functional; conditions: MTCC 7350, 24 h, read-out: DIZ; method in brief: as §4
Staphylococcus aureus [27] = assay: Antimicrobial activity against Staphylococcus aureus ATCC 11632 after 24 hrs by broth micro serial dilution method; assay type: functional; conditions: ATCC 11632, 24 h; method in brief: as §3
Staphylococcus aureus [28] = assay: Antimicrobial activity against Staphylococcus aureus ATCC 11632 assessed as diameter of inhibition zone at 20 uM after 24 hrs by Kirby -Baur disc diffusion method; assay type: functional; method in brief: as §4
Staphylococcus aureus [29] = assay: Antimicrobial activity against Staphylococcus aureus ATCC 11632 assessed as diameter of inhibition zone at 40 uM after 24 hrs by Kirby -Baur disc diffusion method; assay type: functional; conditions: ATCC 11632, 24 h, read-out: DIZ; method in brief: as §4
Staphylococcus aureus [30] = assay: Antimicrobial activity against Staphylococcus aureus ATCC 11632 assessed as diameter of inhibition zone at 80 uM after 24 hrs by Kirby -Baur disc diffusion method; assay type: functional; conditions: ATCC 11632, 24 h, read-out: DIZ; method in brief: as §4

COc1cc(/C=C/c2nn(-c3ccccc3)c(/C=C/c3ccc(O)c(OC)c3)c2/N=N/c2ccc(S(=O)(=O)Nc3nc(C)cc(C)n3)cc2)ccc1O
inhibition in vivo at 200 mg/kg (Mus musculus): 37% | IC50 (HCT-116): Not Active | IC50 (QG-56): 100 µM | IC50 (HeLa): 50 µM | IC50 (HepG2): > 100 µM | MIC (Trichoderma viride [1]): 20 µM (≈ 14.6 µg/mL) | zone of inhibition at 20 µM (Trichoderma viride [2]): 18 mm | zone of inhibition at 40 µM (Trichoderma viride [3]): 19 mm | zone of inhibition at 80 µM (Trichoderma viride [4]): 22 mm | MIC (Curvularia lunata [5]): 20 µM (≈ 14.6 µg/mL) | zone of inhibition at 20 µM (Curvularia lunata [6]): 18 mm | zone of inhibition at 40 µM (Curvularia lunata [7]): 19 mm | MIC (Aspergillus flavus [8]): inactive | zone of inhibition at 80 µM (Curvularia lunata [9]): 22 mm | inhibition zone (IZ) (Aspergillus flavus [10]): inactive | MIC (Aspergillus niger [11]): inactive | inhibition zone (IZ) (Aspergillus niger [12]): inactive | MIC (Escherichia coli [13]): > 80 µM | zone of inhibition at 20 µM (Escherichia coli [14]): 9 mm | zone of inhibition at 40 µM (Escherichia coli [15]): 11 mm | zone of inhibition at 80 µM (Escherichia coli [16]): 12 mm | MIC (Pseudomonas aeruginosa [17]): > 80 µM | diameter of the inhibition zone (DIZ) (Pseudomonas aeruginosa [18]): inactive | MIC (Salmonella typhi [19]): > 80 µM | diameter of the inhibition zone (DIZ) (Salmonella typhi [20]): inactive | diameter of the inhibition zone (DIZ) (Salmonella typhi [21]): inactive | zone of inhibition at 80 µM (Salmonella typhi [22]): 9 mm | MIC (Bacillus cereus [23]): > 80 µM | diameter of the inhibition zone (DIZ) (Bacillus cereus [24]): inactive | diameter of the inhibition zone (DIZ) (Bacillus cereus [25]): inactive | zone of inhibition at 80 µM (Bacillus cereus [26]): 9 mm | MIC (Staphylococcus aureus [27]): > 80 µM | diameter of the inhibition zone (DIZ) (Staphylococcus aureus [28]): inactive | zone of inhibition at 40 µM (Staphylococcus aureus [29]): 8 mm | zone of inhibition at 80 µM (Staphylococcus aureus [30]): 9 mm
